Tests used:
MCF7 [1] = test: Antiproliferative activity against human MCF7 cells after 72 hrs by MTT assay; assay type: functional, cell-based; conditions: MCF7, 72 h
How it was run: (§1)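 MTT viability assay. Cells grown in RPMI-1640 with 10% heat-inactivated FBS, L-glutamine and 1% penicillin/streptomycin, used within 20 passages. Seeded at 5×10^3 cells/well, left overnight at 37 °C, then exposed to final concentrations of 0.005–50 µM (0.1% DMSO) for up to 72 h. MTT added for 3 h, formazan dissolved in DMSO, absorbance read at 550 nm. IC50 derived relative to untreated controls.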

K562 = test: Antiproliferative activity against human K562 cells after 72 hrs by MTT assay; assay type: functional, cell-based; conditions: K562, 72 h
A2780 = test: Antiproliferative activity against human A2780 cells after 72 hrs by MTT assay; assay type: functional, cell-based; conditions: A2780, 72 h; how it was run: as §1
HCT-116 = test: Antiproliferative activity against human HCT116 cells after 72 hrs by MTT assay; assay type: functional, cell-based; conditions: HCT-116, 72 h; how it was run: as §1
[2] = Antiproliferative activity against human WM793B cells after 72 hrs by MTT assay; assay type: functional, cell-based; how it was run: as §1
[3] = molecular target: Mitogen-activated protein kinase 3 (Homo sapiens) (UniProt P27361); test: Inhibition of ERK1 (unknown origin) at 10 uM by [33P]-ATP radiometric assay
How it was run: (§2)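 Radiometric kinase profiling: purified recombinant kinase (~10–50 nM final) with substrate, assay buffer and compound at 10 µM (control 10% DMSO). Started with 33P-ATP (50 µM stock, 0.8 µCi), run 30 min at ambient temperature, then spotted onto P81 phosphocellulose and washed in 1% phosphoric acid. Scintillation counted, no-substrate blank subtracted, single measurement, result given as % change versus control.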

MCF7 [4] = test: Induction of apoptosis in human MCF7 cells assessed as necrotic cells at 5 uM after 72 hrs by annexin V-FITC/propidium iodide staining-based flow cytometric method (reference value: 12.6%); assay type: functional
MCF7 [5] = test: Induction of apoptosis in human MCF7 cells assessed as early apoptotic cells at 5 uM after 72 hrs by annexin V-FITC/propidium iodide staining-based flow cytometric method (reference value: 9%); assay type: functional
MCF7 [6] = test: Induction of apoptosis in human MCF7 cells assessed as late apoptotic cells at 5 uM after 72 hrs by annexin V-FITC/propidium iodide staining-based flow cytometric method (reference value: 2.6%); assay type: functional
[7] = molecular target: Activin receptor type-2A (Homo sapiens) (UniProt P27037); test: Inhibition of ACVR2A (unknown origin) at 10 uM by [33P]-ATP radiometric assay; how it was run: as §2
[8] = molecular target: Hepatocyte growth factor receptor (Homo sapiens) (UniProt P08581); test: Inhibition of MET (unknown origin) at 10 uM by [33P]-ATP radiometric assay; how it was run: as §2
MCF7 [9] = test: Induction of apoptosis in human MCF7 cells assessed as late apoptotic cells at 10 uM after 72 hrs by annexin V-FITC/propidium iodide staining-based flow cytometric method (reference value: 2.6%); assay type: functional
[10] = molecular target: Fibroblast growth factor receptor 1 (Homo sapiens) (UniProt P11362); test: Inhibition of FGFR1 (unknown origin) at 10 uM by [33P]-ATP radiometric assay; how it was run: as §2
[11] = molecular target: Epidermal growth factor receptor (Homo sapiens) (UniProt P00533); test: Inhibition of EGFR (unknown origin) at 10 uM by [33P]-ATP radiometric assay; how it was run: as §2
[12] = molecular target: Mitogen-activated protein kinase 8 (Homo sapiens) (UniProt P45983); test: Inhibition of JNK1 (unknown origin) at 10 uM by [33P]-ATP radiometric assay; how it was run: as §2
[13] = molecular target: Mast/stem cell growth factor receptor Kit (Homo sapiens) (UniProt P10721); test: Inhibition of c-KIT (unknown origin) at 10 uM by [33P]-ATP radiometric assay
How it was run: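 Radiometric kinase profiling: purified recombinant kinase (~10–50 nM final) with substrate, assay buffer and compound at 10 µM (control 10% DMSO). Started with 33P-ATP (50 µM stock, 0.8 µCi), run 30 min at ambient temperature, then spotted onto P81 phosphocellulose and washed in 1% phosphoric acid.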

MCF7 [14] = test: Induction of apoptosis in human MCF7 cells assessed as necrotic cells at 1 uM after 72 hrs by annexin V-FITC/propidium iodide staining-based flow cytometric method (reference value: 12.6%); assay type: functional
[15] = molecular target: Receptor tyrosine-protein kinase erbB-2 (Homo sapiens) (UniProt P04626); test: Inhibition of HER2 (unknown origin) at 10 uM by [33P]-ATP radiometric assay; how it was run: as §2
[16] = molecular target: Vascular endothelial growth factor receptor 1 (Homo sapiens) (UniProt P17948); test: Inhibition of FLT1 (unknown origin) at 10 uM by [33P]-ATP radiometric assay; how it was run: as §2
MCF7 [17] = test: Induction of apoptosis in human MCF7 cells assessed as late apoptotic cells at 1 uM after 72 hrs by annexin V-FITC/propidium iodide staining-based flow cytometric method (reference value: 2.6%); assay type: functional
MCF7 [18] = test: Induction of apoptosis in human MCF7 cells assessed as viable cells at 10 uM after 72 hrs by annexin V-FITC/propidium iodide staining-based flow cytometric method (reference value: 76%); assay type: functional; conditions: MCF7, 72 h, read-out: Activity
MCF7 [19] = test: Induction of apoptosis in human MCF7 cells assessed as viable cells at 1 uM after 72 hrs by annexin V-FITC/propidium iodide staining-based flow cytometric method (reference value: 76%); assay type: functional; conditions: MCF7, 72 h, read-out: Activity
[20] = molecular target: Cyclin-dependent kinase 16 (Homo sapiens) (UniProt Q00536); test: Inhibition of CDK16 (unknown origin) at 10 uM by [33P]-ATP radiometric assay; how it was run: as §2
[21] = molecular target: Focal adhesion kinase 1 (Homo sapiens) (UniProt Q05397); test: Inhibition of FAK (unknown origin) at 10 uM by [33P]-ATP radiometric assay; how it was run: as §2
[22] = molecular target: Casein kinase I isoform alpha (Homo sapiens) (UniProt P48729); test: Inhibition of CK1alpha1 (unknown origin) at 10 uM by [33P]-ATP radiometric assay; how it was run: as §2
[23] = molecular target: Calcium/calmodulin-dependent protein kinase type 1 (Homo sapiens) (UniProt Q14012); test: Inhibition of CAMK1 (unknown origin) at 10 uM by [33P]-ATP radiometric assay; how it was run: as §2
MCF7 [24] = test: Induction of apoptosis in human MCF7 cells assessed as early apoptotic cells at 1 uM after 72 hrs by annexin V-FITC/propidium iodide staining-based flow cytometric method (reference value: 9%); assay type: functional
MCF7 [25] = test: Induction of apoptosis in human MCF7 cells assessed as viable cells at 5 uM after 72 hrs by annexin V-FITC/propidium iodide staining-based flow cytometric method (reference value: 76%); assay type: functional; conditions: MCF7, 72 h, read-out: Activity
MCF7 [26] = test: Induction of apoptosis in human MCF7 cells assessed as early apoptotic cells at 10 uM after 72 hrs by annexin V-FITC/propidium iodide staining-based flow cytometric method (reference value: 9%); assay type: functional
[27] = molecular target: Protein kinase C beta type (Homo sapiens) (UniProt P05771); test: Inhibition of PCK-beta2 (unknown origin) at 10 uM by [33P]-ATP radiometric assay; how it was run: as §2
MCF7 [28] = test: Induction of apoptosis in human MCF7 cells assessed as necrotic cells at 10 uM after 72 hrs by annexin V-FITC/propidium iodide staining-based flow cytometric method (reference value: 12.6%); assay type: functional
[29] = molecular target: Calcium/calmodulin-dependent protein kinase type II subunit alpha (Homo sapiens) (UniProt Q9UQM7); test: Inhibition of CAMK2-alpha (unknown origin) at 10 uM by [33P]-ATP radiometric assay; how it was run: as §2
MCF7 [30] = test: Induction of apoptosis in human MCF7 cells assessed as increase of late apoptotic cells at 10 uM after 72 hrs by annexin V-FITC/propidium iodide staining-based flow cytometric method relative to control; assay type: functional
How it was run: (§3)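 MCF-7 cells treated 72 h at final 1, 5, 10 µM, then annexin V-FITC/PI stained in pH 7.4 HEPES binding buffer and analysed by flow cytometry. Early or late apoptotic cell fraction expressed as percent change versus vehicle control: (sample − control)/control × 100. Triplicates.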

MCF7 [31] = test: Induction of apoptosis in human MCF7 cells assessed as increase of early apoptotic cells after 72 hrs by annexin V-FITC/propidium iodide staining-based flow cytometric method; assay type: functional, cell-based; how it was run: as §3
MCF7 [32] = test: Induction of apoptosis in human MCF7 cells assessed as increase of early apoptotic cells at 1 to 10 uM after 72 hrs by annexin V-FITC/propidium iodide staining-based flow cytometric method relative to control; assay type: functional; how it was run: as §3

Sequence of Mitogen-activated protein kinase 3 (Homo sapiens) (P27361 whole entry): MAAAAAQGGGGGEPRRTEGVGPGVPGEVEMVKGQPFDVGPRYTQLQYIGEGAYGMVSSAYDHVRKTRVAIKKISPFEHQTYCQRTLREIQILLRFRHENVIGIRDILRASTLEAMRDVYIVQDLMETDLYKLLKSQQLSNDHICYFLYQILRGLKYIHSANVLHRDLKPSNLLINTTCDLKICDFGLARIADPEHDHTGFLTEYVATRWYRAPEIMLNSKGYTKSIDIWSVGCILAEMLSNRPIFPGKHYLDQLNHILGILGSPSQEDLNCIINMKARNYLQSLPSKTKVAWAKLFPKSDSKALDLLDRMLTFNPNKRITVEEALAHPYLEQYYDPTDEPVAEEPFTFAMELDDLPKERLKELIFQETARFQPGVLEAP
Sequence of Hepatocyte growth factor receptor (Homo sapiens) (P08581 whole entry): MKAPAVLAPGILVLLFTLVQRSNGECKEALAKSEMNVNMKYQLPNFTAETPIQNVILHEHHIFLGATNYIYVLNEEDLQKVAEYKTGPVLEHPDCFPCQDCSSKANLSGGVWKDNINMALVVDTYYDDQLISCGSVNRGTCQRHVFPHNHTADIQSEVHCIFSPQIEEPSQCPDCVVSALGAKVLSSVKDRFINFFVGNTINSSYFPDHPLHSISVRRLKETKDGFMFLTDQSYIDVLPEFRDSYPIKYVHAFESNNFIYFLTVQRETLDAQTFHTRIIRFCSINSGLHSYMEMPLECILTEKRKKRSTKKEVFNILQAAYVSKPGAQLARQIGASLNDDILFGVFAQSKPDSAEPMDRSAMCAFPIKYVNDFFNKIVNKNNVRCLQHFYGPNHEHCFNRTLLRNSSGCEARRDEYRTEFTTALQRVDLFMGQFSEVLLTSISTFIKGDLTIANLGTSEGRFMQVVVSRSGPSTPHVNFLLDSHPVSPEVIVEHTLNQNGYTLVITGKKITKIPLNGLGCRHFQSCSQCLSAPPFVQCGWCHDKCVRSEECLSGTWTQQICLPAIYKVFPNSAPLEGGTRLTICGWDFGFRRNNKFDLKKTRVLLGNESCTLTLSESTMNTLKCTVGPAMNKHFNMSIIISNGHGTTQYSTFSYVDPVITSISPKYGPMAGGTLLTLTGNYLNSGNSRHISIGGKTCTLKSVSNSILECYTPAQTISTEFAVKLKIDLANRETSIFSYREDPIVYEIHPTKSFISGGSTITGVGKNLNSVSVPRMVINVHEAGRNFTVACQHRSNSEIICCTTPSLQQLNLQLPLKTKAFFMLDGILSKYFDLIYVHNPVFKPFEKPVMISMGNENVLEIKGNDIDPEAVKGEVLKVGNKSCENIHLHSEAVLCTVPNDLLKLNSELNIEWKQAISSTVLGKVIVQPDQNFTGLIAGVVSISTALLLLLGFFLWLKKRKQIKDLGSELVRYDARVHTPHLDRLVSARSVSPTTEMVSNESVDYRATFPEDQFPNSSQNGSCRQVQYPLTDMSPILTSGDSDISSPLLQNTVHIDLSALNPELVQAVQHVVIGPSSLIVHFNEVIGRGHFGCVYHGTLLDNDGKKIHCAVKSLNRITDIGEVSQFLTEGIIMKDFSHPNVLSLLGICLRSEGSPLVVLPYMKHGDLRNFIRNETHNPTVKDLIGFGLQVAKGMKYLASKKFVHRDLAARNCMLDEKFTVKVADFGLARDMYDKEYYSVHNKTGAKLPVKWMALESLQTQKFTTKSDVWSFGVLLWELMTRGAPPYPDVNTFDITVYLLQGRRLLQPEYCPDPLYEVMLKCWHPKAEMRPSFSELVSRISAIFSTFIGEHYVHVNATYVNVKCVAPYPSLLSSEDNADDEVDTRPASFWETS
Sequence of Fibroblast growth factor receptor 1 (Homo sapiens) (P11362 22-822 limits assumed): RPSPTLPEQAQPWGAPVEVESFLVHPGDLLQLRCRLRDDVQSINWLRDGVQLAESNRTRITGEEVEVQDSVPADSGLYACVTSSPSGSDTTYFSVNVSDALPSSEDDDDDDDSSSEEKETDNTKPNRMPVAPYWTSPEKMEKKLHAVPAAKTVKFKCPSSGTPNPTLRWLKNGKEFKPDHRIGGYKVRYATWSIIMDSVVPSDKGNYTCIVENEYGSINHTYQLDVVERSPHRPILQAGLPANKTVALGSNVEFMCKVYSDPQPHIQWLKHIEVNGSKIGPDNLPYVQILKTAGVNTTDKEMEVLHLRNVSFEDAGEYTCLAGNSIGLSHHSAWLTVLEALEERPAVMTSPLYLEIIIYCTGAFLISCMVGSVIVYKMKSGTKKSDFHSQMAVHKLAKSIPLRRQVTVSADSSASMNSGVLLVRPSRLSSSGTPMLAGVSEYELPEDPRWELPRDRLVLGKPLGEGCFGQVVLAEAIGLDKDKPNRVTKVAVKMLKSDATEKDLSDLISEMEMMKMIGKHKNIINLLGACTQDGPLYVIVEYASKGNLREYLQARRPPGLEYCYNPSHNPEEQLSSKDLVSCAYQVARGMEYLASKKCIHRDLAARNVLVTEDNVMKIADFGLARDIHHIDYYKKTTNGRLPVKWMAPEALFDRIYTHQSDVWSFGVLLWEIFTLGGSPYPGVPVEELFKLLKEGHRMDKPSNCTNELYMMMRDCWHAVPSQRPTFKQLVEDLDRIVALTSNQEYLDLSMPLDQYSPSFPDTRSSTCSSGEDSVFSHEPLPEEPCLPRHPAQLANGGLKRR
Sequence of Protein kinase C beta type (Homo sapiens) (P05771 2-671 limits assumed): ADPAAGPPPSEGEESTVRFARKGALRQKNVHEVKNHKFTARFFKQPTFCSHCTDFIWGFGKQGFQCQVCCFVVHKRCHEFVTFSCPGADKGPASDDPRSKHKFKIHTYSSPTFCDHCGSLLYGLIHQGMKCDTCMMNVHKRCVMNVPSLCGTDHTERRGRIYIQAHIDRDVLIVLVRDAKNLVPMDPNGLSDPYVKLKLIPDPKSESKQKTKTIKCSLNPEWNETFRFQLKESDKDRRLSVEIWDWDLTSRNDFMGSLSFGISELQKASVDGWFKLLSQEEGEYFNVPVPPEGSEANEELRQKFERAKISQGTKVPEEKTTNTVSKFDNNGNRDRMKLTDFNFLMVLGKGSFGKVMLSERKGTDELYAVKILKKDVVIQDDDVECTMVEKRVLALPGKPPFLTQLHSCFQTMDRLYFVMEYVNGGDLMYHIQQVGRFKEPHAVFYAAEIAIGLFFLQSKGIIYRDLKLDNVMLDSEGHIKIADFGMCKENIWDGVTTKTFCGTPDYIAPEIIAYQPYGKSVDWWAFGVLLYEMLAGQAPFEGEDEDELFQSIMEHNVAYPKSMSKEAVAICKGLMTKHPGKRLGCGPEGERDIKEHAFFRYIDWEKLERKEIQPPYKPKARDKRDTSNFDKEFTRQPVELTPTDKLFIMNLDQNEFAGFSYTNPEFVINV
Sequence of Mitogen-activated protein kinase 8 (Homo sapiens) (P45983 whole entry): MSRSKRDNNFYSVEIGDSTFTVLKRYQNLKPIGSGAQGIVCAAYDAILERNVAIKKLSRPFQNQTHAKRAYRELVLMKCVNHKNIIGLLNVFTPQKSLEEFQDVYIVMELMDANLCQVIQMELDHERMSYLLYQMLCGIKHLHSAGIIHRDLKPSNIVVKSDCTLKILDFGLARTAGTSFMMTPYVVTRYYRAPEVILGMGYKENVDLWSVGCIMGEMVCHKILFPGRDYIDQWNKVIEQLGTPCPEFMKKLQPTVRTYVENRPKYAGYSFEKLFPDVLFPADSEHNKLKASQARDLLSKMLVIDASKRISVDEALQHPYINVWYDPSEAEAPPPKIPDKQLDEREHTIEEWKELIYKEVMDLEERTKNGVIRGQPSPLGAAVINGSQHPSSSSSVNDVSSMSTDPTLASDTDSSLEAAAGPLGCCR
Sequence of Activin receptor type-2A (Homo sapiens) (P27037 whole entry): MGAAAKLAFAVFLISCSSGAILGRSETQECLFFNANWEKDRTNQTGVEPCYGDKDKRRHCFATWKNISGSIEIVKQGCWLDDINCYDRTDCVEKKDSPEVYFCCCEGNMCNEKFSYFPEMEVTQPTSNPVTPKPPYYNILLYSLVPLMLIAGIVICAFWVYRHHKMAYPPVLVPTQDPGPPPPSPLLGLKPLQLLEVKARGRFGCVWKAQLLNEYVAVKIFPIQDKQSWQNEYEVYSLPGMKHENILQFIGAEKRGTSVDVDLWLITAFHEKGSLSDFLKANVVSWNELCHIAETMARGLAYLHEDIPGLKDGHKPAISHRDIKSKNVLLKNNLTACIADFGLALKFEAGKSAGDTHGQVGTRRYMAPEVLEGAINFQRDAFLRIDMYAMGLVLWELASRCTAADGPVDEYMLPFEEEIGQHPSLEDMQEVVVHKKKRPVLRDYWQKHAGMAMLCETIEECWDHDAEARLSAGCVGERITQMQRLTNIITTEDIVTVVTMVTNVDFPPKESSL
Sequence of Cyclin-dependent kinase 16 (Homo sapiens) (Q00536 whole entry): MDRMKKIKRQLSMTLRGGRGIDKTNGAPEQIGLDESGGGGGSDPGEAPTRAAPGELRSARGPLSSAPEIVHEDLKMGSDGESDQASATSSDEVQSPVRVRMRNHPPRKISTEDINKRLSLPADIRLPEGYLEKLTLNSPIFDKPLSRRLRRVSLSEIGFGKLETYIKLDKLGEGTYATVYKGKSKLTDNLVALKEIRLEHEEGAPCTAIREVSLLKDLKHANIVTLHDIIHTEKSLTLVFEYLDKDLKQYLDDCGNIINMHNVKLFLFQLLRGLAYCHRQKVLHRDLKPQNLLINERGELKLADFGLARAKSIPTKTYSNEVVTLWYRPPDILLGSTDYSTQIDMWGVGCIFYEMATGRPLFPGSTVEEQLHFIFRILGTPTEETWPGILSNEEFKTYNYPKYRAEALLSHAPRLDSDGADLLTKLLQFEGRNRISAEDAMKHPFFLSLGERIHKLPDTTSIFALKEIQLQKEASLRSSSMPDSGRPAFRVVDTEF
Sequence of Calcium/calmodulin-dependent protein kinase type 1 (Homo sapiens) (Q14012 whole entry, looked up): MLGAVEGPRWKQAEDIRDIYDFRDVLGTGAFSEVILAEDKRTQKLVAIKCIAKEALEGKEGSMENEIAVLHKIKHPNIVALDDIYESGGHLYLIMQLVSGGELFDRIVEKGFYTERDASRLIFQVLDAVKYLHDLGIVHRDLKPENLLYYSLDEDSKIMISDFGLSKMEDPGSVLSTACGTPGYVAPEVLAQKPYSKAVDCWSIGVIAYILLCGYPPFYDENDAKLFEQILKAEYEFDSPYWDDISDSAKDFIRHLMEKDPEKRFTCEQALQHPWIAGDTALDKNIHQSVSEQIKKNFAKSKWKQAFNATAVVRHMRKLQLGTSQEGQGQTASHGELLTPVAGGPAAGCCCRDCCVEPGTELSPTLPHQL

| IC50 (MCF7 [1]) | IC50 (K562) | IC50 (A2780) | IC50 (HCT-116) | SMILES | IC50 [2] | Activity (MCF7 [4]) | Activity (MCF7 [5]) | Activity (MCF7 [6]) | Activity (MCF7 [9]) | Activity (MCF7 [14]) | Activity (MCF7 [17]) | viability at 10 µM (MCF7 [18]) | viability at 1 µM (MCF7 [19]) | Activity (MCF7 [24]) | viability at 5 µM (MCF7 [25]) | Activity (MCF7 [26]) | Activity (MCF7 [28]) | other results |
| --- | --- | --- | --- | --- | --- | --- | --- | --- | --- | --- | --- | --- | --- | --- | --- | --- | --- | --- |
| 3130 nM | 23200 nM | 2890 nM | 5220 nM | COc1ccc2nc3nc(NCc4ccc(CN5CCOCC5)cc4)[nH]c(=O)c3cc2c1 | 49100 nM |  |  |  |  |  |  |  |  |  |  |  |  |  |
| 2340 nM | 15900 nM | 1520 nM | 7230 nM | Cc1ccc2nc3nc(NCc4ccc(CN5CCCCC5)cc4)[nH]c(=O)c3cc2c1 | 11000 nM |  |  |  |  |  |  |  |  |  |  |  |  |  |
| 40 nM | > 50000 nM | 50 nM | 50 nM | COc1ccc2nc3nc(NCc4ccc(CN5CCN(C)CC5)cc4)[nH]c(=O)c3nc2c1 |  | 18.6% | 5% | 4.1% | 5.4% | 9.7% | 3.7% | 72.2% | 78.4% | 8.1% | 72.3% | 6.2% | 16.3% | inhibition [3]: 7%; inhibition [7]: -6%; inhibition [8]: 2%; inhibition [10]: 8%; inhibition [11]: 25%; inhibition [12]: -7%; inhibition [13]: -9%; inhibition [15]: -2%; inhibition [16]: 12%; inhibition [20]: 12%; inhibition [21]: -10%; inhibition [22]: -1%; inhibition [23]: 19%; inhibition [27]: -7%; inhibition [29]: 8% |
| 1790 nM |  |  |  | CSc1nc2nc3ccc(C)cc3cc2c(=O)[nH]1 |  |  |  |  |  |  |  |  |  |  |  |  |  |  |
| 6800 nM |  | 10400 nM | 10100 nM | CS(=O)(=O)CCNCc1ccc(-c2ccc3ncnc(Nc4ccc(OCc5cccc(F)c5)c(Cl)c4)c3c2)o1 [LAPATINIB] |  |  |  |  |  |  |  |  |  |  |  |  |  |  |
| 160 nM | > 50000 nM | 200 nM | 170 nM | COc1ccc(CCN2CCC(Nc3nc4nc5ccc(C)cc5nc4c(=O)[nH]3)CC2)cc1 | > 50000 nM | 3.6% | 18% | 14.1% | 30% | 7.6% | 13.3% | 44.6% | 66.7% | 12.4% | 64.1% | 20.7% | 4.8% | inhibition [3]: 8%; fold change (FC) (MCF7 [30]): 12; inhibition [7]: -5%; inhibition [8]: 7%; inhibition [10]: 1%; inhibition [11]: -2%; inhibition [12]: 10%; inhibition [13]: -7%; Activity (MCF7 [31]): Dose-dependent effect; inhibition [16]: -5%; inhibition [20]: 18%; inhibition [22]: 9%; inhibition [23]: 19%; inhibition [27]: 7%; fold change (FC) (MCF7 [32]): 2; inhibition [29]: 4% |
| 550 nM | > 50000 nM | 700 nM | 1300 nM | COc1ccc2nc3nc(NCc4ccc(CN(C)C)cc4)[nH]c(=O)c3nc2c1 | > 50000 nM | 7.7% | 17% | 7.9% | 12% | 16.2% | 4.8% | 60% | 67.3% | 11.7% | 67.4% | 22.1% | 5.9% | Activity (MCF7 [31]): Dose-dependent effect; fold change (FC) (MCF7 [32]): 2 |

Source: ChEMBL document CHEMBL4152228, “Structural-based design, synthesis, and antitumor activity of novel alloxazine analogues with potential selective kinase inhibition” (Eur J Med Chem, 2018)
